The target of data set [1] is T1, Pyrroline-5-carboxylate reductase 1, mitochondrial (Homo sapiens, UniProt P32322).
T1 sequence (P32322 whole entry): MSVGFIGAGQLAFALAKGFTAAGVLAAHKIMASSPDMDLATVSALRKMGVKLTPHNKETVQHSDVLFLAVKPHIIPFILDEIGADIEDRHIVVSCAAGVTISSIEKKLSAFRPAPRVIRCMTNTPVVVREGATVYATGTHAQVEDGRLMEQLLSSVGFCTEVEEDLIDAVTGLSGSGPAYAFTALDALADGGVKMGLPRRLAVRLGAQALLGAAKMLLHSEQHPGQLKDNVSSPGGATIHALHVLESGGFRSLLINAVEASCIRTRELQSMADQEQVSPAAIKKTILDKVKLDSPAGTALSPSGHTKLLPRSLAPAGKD
The data set can be described thus: Inhibition of 6x-His-tagged and SUMO tagged human PYCR1 expressed in Escherichia coli BL21 (DE3) cells assessed as reduction in NADH oxidation incubated for 1 hr.

Data set [2] concerns SUM-159-PT. The data set can be described thus: Effect on leucine content in human SUM159PT cells at 100 uM by LC-MS analysis relative to control. Type of data set: functional, cell-based. The method, boiled down:
(§1)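 Human breast cancer SUM-159-PT cells were incubated with test agent at 1, 5, 20 and 100 µM (or at 100 µM alone). The cells were then lysed, and proline and the essential amino acids were quantified by LC-MS. Each amino acid level was compared against an untreated control culture.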

Data set [3] relates to SUM-159-PT. The data set can be described thus: Effect on methionine content in human SUM159PT cells at 100 uM by LC-MS analysis relative to control. It is filed as functional, cell-based. The method, boiled down: as §1
Data set [4] deals with SUM-159-PT. Description: Effect on isoleucine content in human SUM159PT cells at 100 uM by LC-MS analysis relative to control. It is filed as functional, cell-based. The method, boiled down: as §1
For data set [5], the system named is SUM-159-PT. The data set can be described thus: Effect on valine content in human SUM159PT cells at 100 uM by LC-MS analysis relative to control. Type of data set: functional, cell-based. Summed up:
as §1

Data set [6] relates to SUM-159-PT. The data set can be described thus: Effect on phenylalanine content in human SUM159PT cells at 100 uM by LC-MS analysis relative to control. It is filed as functional, cell-based. The method, boiled down: as §1
In data set [7] the test system is SUM-159-PT. The data set can be described thus: Effect on tryptophan content in human SUM159PT cells at 100 uM by LC-MS analysis relative to control. It is filed as functional, cell-based. Summed up: as §1
The target in data set [8] is T2, Amine oxidase [flavin-containing] B (Homo sapiens, UniProt P27338).
T2 sequence (P27338 whole entry): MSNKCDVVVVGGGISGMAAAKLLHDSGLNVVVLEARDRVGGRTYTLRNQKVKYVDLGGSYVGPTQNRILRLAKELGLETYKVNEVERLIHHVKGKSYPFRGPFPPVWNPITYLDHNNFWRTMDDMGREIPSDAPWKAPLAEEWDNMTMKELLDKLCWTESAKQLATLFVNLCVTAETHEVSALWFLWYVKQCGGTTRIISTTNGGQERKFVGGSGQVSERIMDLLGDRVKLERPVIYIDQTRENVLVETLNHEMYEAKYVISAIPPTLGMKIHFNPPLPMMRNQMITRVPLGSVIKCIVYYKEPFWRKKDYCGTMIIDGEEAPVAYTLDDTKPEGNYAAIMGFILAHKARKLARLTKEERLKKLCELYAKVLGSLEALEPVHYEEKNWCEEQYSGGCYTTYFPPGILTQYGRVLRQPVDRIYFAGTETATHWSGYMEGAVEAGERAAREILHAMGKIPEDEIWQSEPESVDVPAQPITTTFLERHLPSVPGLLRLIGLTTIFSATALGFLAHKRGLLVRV
The data set can be described thus: Inhibition of MAOB (unknown origin).

Data set [9] has as its system SUM-159-PT. Description: Effect on methionine content in human SUM159PT cells at 1 to 100 uM by LC-MS analysis relative to control. It is filed as ADME, cell-based. The method, boiled down:
as §1

The test system of data set [10] is SUM-159-PT. Description: Effect on tryptophan content in human SUM159PT cells at 1 to 100 uM by LC-MS analysis relative to control. It is filed as ADME, cell-based. Summed up: as §1
Data set [11] concerns SUM-159-PT. Description: Effect on phenylalanine content in human SUM159PT cells at 1 to 100 uM by LC-MS analysis relative to control. It is filed as ADME, cell-based. The method, boiled down:
as §1

Data set [12] has as its system SUM-159-PT. Description: Effect on leucine content in human SUM159PT cells at 1 to 100 uM by LC-MS analysis relative to control. It is filed as ADME, cell-based. The method, boiled down:
as §1

Data set [13] relates to SUM-159-PT. Description: Effect on valine content in human SUM159PT cells at 1 to 100 uM by LC-MS analysis relative to control. It is filed as ADME, cell-based. Summed up:
as §1

In data set [14] the test system is SUM-159-PT. Description: Effect on isoleucine content in human SUM159PT cells at 1 to 100 uM by LC-MS analysis relative to control. Type of data set: ADME, cell-based. Summed up:
as §1

The subject of data set [15] is SUM-159-PT. Description: Toxicity in human SUM159PT cells assessed as reduction in cell viability at 100 uM. Type of data set: cell-based.

Active and inactive are the calls of the source. The rule behind the calls is not given here.

By IC50 is commonly meant the concentration that inhibits the measured activity by half. Turning to `C#CCN(CCC)Cc1ccc(Br)cc1`, the IC50 in [1] was greater than 500 µM. Still for that read-out and setting: the value for `C#CCN(C)Cc1cccc(Br)c1` was 276 µM; that for `C#CCN(CCC=C)Cc1ccc(Br)cc1` was greater than 500 µM; that for `C#CCN(C)Cc1ccc(C)cc1` was 40 µM. On to `C#CCN(C)Cc1ccccc1[N+](=O)[O-]`, for which the IC50 in [1] is greater than 500 µM. The same measure, in the same setting: the figure for `CNCc1ccc(Br)cc1` is 161 µM; for `C#CCN(C)Cc1ccc(F)cc1` it is 311 µM. For `C#CCN(C)Cc1ccc(Br)cc1OC`, in [1], the IC50 was 21 µM. As for `CC#CCN(C)Cc1ccc(Br)cc1`, the IC50 in [1] was found to be 16 µM. On the same count and under the same terms, the figure for `C#CCN(C)Cc1ccc(Br)cc1F` is 42 µM; for `C#CCN(C)Cc1ccc(Cl)cc1Cl` it is 9.2 µM; for `C#CCN(Cc1ccc(Br)cc1)C(C)=O` it is greater than 500 µM. The same measure, in the same setting: the value for `C#CCN(C)Cc1ccc(C)cc1C` was 55 µM; that for `C#CCN(C)Cc1ccc(Br)cc1C` was 38 µM. Still for that read-out and setting: the value for `C#CCN(C)Cc1ccc(C#N)cc1` was greater than 500 µM. Consider `CN(Cc1ccc(Br)cc1)CC1CC1`, for which the IC50 in data set [1] was greater than 500 µM.

Take `C#CCN(Cc1ccc(Br)cc1)CC1CC1`: the IC50 in [1] was greater than 500 µM. On to `C#CCN(Cc1ccc(Br)cc1)Cc1ccc(Br)cc1`, for which the IC50 in [1] is 92 µM. Same read-out and setting: the figure for `C#CCN(C)Cc1cccc(Cl)c1` is 52 µM; for `CN(Cc1ccccc1)Cc1ccc(Br)cc1` it is greater than 500 µM. As for `C#CCN(C)Cc1cccc([N+](=O)[O-])c1`, the IC50 in [1] is 394 µM. Turning to `C#CCN(Cc1ccc(Br)cc1)S(C)(=O)=O`, the IC50 in data set [1] was greater than 500 µM. On the same count and under the same terms, the figure for `C#CCN(CC)Cc1ccc(Br)cc1` is 58 µM. On the same count and under the same terms, the figure for `C#CCN(Cc1ccc(Br)cc1)Cc1cc(C)no1` is 100 µM; for `C#CCN(C)Cc1ccc([N+](=O)[O-])cc1` it is 43 µM; for `C#CCN(C)Cc1ccc(Br)cc1Cl` it is 34 µM. Turning to `C#CCN(C)CCc1ccc(Br)cc1`, in data set [1], the IC50 was greater than 500 µM. For `C#CCN1CCc2cc(Br)ccc2C1`, the IC50 in data set [1] was greater than 500 µM. On the same count and under the same terms, the value for `C#CCN(C)Cc1ccc(-c2ccccc2)cc1` was 315 µM. As for `C#CCN(C)Cc1cc(Cl)cc(Cl)c1`, in data set [1], the IC50 was greater than 500 µM. Same read-out and setting: the figure for `C#CCN(Cc1ccc(Br)cc1)C(C)C` is greater than 500 µM; for `C#CCN(C)Cc1ccc2ccccc2c1` it is 21 µM. On the same count and under the same terms, the figure for `C#CCN(C)Cc1ccc(C(C)=O)cc1` is 184 µM; for `C#CCN(C)Cc1ccc(-c2ccc(F)cc2)cc1` it is 211 µM; for `C#CCN(C)Cc1ccc(C(F)(F)F)cc1` it is 65 µM.

In the case of `C#CCN(C)Cc1cc(C)no1`, in data set [1], the IC50 was greater than 500 µM. Turning to `C#CCN(C)Cc1ccc(C(C)C)cc1`, in [1], the IC50 was 142 µM. `C#CCN(C)Cc1ccc(Cl)cc1Br`: the IC50 in data set [1] amounted to 66 µM.

For the molecule `C#CCN(C)Cc1c(Cl)cccc1Cl`, in [1], the IC50 is greater than 500 µM.

As for `C#CCN(C)Cc1ccc(Br)cc1Br`, the IC50 in data set [1] came to 228 µM.

Consider `C#CCN(C)Cc1ccc(OC)cc1`, for which, in data set [1], the IC50 amounted to 38 µM. Same read-out and setting: the value for `C#CCN(C)Cc1ccc(Cl)cc1` was 13 µM; that for `C=CCN(C)Cc1ccc(Br)cc1` was greater than 500 µM; that for `C#CCN(C)Cc1ccccc1Br` was 200 µM. In the case of `C#CCN(C)Cc1ccc(Cl)c(C(F)(F)F)c1`, the IC50 in [1] turned out to be 43 µM. Still for that read-out and setting: the figure for `C#CC(C)N(C)Cc1ccc(Br)cc1` (centres undefined) is 394 µM. Same read-out and setting: the value for `C#CCN(CC(=O)OC(C)(C)C)Cc1ccc(Br)cc1` was greater than 500 µM. Same read-out and setting: the figure for `C#CCN(C)Cc1ccc(OC)cc1OC` is greater than 500 µM. Turning to `C#CCN(C)Cc1ccccc1` [PARGYLINE], in data set [1], the half-inhibitory concentration (IC50) was determined as 198 µM. For the same molecule, the outcome in the data set on SUM-159-PT [2], in the data set on SUM-159-PT [3], with SUM-159-PT [4], in the data set on SUM-159-PT [5], with SUM-159-PT [6] and in the data set on SUM-159-PT [7] was inactive. Regarding `C#CCN(C)Cc1ccc(F)cc1Br`, the IC50 in data set [1] is greater than 500 µM.

In the case of `CCCN(C)Cc1ccc(Br)cc1`, in data set [1], the IC50 stood at 337 µM.

Take `CN(CC#Cc1ccccc1)Cc1ccc(Br)cc1`: in data set [1], the concentration for half-maximal inhibition (IC50) was found to be 71 µM. As to `C#CCNCc1ccc(Br)cc1`, the IC50 in [1] stood at 99 µM.

With `C#CCN(C)Cc1ccc(I)cc1`, the IC50 in data set [1] was 9.7 µM. Turning to `C#CCN1Cc2ccc(Br)cc2C1`, the IC50 in data set [1] was greater than 500 µM.

Regarding `C#CCN(C)Cc1ccc(Cl)c(Cl)c1`, the IC50 in [1] worked out at 13.6 µM. Still for that read-out and setting: the value for `C#CCN(C)C(C)c1ccc(Br)cc1` (centres undefined) was 316 µM.

`C#CCCN(C)Cc1ccc(Br)cc1`: the IC50 in data set [1] is greater than 500 µM. Take `C#CCN(C)Cc1ccc(Br)cc1`: in [8], the IC50 amounted to 0.3 µM. Besides, the Activity entry in the data set on SUM-159-PT [9], with SUM-159-PT [10], in the data set with SUM-159-PT [11], in the data set with SUM-159-PT [12], in the data set on SUM-159-PT [13] and in the data set on SUM-159-PT [14] was “Non-Toxic” throughout. Also, in the data set with SUM-159-PT [15], the Activity result was “Non-Toxic”. In the case of `C#CCN(C)Cc1cc(Br)cs1`, the IC50 in data set [1] was greater than 500 µM. The same measure, in the same setting: the figure for `C#CCN(C)Cc1ccccc1Cl` is 139 µM.

Values taken from ChEMBL document CHEMBL4385657, “A fragment-like approach to PYCR1 inhibition” (Bioorg Med Chem Lett, 2019).
